Experimental data from PubChem BioAssay AID588731 (Vanderbilt Specialized Chemistry Center, 2011).
Calls of active or inactive are those of the source.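 The calls were made as follows: active = compounds shifting agonist potency at least twofold either way, or pushing peak agonist response below 75% or above 125%; inactive = the rest.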

Molecular target: Metabotropic glutamate receptor 7 (Rattus norvegicus) (UniProt P35400)
Assay: rat mGlu7 allosteric modulation, L-AP4 curve shift, profiling panel, selectivity assay for mGlu5 PAM project, thallium flux, HEK/GIRK cells (AID 588731)
Conditions: L-AP4 CRC shift, at 10 µM; for Emax: measured here: L-AP4 max response with compound
In short: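 Material: HEK cells with GIRK channels expressing rat mGlu7 receptor. Probe or stimulus: L-AP4 concentration-response curve. Compound dosing: single test compound concentration of 10 µM final. Incubation: dye loading 45 min at 37 °C, L-AP4 addition at 142 s. Signal: GIRK thallium flux fluorescence. Evaluation: agonist EC50 fold shift and %Emax.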

Sequence of Metabotropic glutamate receptor 7 (Rattus norvegicus) (P35400 whole entry, looked up): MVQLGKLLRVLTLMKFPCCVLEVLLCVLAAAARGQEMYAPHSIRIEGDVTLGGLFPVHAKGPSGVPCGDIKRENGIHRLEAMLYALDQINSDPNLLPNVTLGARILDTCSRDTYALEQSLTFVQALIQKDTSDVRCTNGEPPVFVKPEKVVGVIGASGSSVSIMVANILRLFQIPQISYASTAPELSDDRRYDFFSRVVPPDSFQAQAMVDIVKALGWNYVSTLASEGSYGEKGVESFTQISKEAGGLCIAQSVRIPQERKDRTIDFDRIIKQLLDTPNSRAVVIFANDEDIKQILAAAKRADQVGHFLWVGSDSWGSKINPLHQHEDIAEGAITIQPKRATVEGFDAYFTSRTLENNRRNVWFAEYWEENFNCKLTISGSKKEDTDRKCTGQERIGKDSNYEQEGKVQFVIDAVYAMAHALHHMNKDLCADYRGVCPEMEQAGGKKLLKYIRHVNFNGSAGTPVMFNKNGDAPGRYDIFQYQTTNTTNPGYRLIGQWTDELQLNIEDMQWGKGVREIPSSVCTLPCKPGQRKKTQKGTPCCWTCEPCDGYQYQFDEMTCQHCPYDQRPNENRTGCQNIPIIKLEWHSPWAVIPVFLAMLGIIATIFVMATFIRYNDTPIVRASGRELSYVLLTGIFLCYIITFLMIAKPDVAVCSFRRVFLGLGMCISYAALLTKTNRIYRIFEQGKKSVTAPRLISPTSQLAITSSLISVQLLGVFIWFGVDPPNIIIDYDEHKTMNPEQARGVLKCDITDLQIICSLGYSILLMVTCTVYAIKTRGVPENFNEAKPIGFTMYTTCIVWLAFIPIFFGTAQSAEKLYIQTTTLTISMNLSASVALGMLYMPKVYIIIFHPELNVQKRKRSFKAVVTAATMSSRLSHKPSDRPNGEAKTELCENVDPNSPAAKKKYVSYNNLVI

fold shift	Emax [%]	Compound
1.04 (inactive)	92	C[C@@H](NC(=O)c1ccc(C#Cc2cccc(F)c2)cn1)C(C)(C)O
0.77 (inactive)	92.3	CC1(NC(=O)c2ccc(C#Cc3cccc(F)c3)cn2)COC1
